This passage reports IC50 results from ChEMBL document CHEMBL1149396, “In silico design and synthesis of piperazine-1-pyrrolidine-2,5-dione scaffold-based novel malic enzyme inhibitors” (Bioorg Med Chem Lett, 2006).

SMILES strings stand for the structures. Bounds are passed on as bounds.

For the experiment, the target named is T1, NADP-dependent malic enzyme (Homo sapiens, UniProt P48163).
T1 sequence (P48163 whole entry): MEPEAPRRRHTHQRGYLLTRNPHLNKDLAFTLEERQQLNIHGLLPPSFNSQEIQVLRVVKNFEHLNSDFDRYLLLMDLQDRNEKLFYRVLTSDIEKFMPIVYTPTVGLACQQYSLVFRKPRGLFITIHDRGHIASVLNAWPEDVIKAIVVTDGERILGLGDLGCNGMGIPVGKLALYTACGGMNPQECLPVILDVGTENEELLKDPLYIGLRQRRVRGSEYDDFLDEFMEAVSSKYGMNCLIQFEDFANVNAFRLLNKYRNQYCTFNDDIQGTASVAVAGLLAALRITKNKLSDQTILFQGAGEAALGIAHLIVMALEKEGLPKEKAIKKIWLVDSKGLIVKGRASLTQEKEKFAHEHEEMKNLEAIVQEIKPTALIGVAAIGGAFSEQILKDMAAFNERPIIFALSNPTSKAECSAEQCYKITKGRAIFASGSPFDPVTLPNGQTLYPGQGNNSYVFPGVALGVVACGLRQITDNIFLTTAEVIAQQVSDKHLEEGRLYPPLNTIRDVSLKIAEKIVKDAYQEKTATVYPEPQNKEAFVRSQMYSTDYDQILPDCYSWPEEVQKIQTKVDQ
Kind of experiment: Inhibitory activity against cytosolic malic enzyme. In a few lines: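 Coupled endpoint assay. Enzyme pre-incubated with compound 45 min at room temperature in 85 mM Tris pH 7.5 containing 2 mM malic acid and 5 mM MnCl2. Reaction started with 124 µM NADP, run 30 min at room temperature, stopped with 0.5 M EDTA. NADPH formed read via MTS/PMS reduction to formazan, absorbance at 492 nm.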
With `O=C1CC(N2CCN(c3cccc(O)c3)CC2)C(=O)N1Cc1ccccc1` (stereo not given), inhibition was half-maximal at 10 µM (IC50). The molecule `O=C1CC(N2CCN(c3ccc(O)cc3)CC2)C(=O)N1Cc1ccccc1` (stereo not given) yielded an IC50 of 0.45 µM. In turn, `COc1ccc(N2CCN(C3CC(=O)N(c4ccccc4)C3=O)CC2)cc1` (stereo not given) returned an IC50 above 20 µM.

As to `COc1ccc(N2CCN(C3CC(=O)N(Cc4ccccc4)C3=O)CC2)cc1` (stereo not given), the IC50 is above 20 µM. In the case of `Cc1ccc(N2C(=O)CC(N3CCN(c4ccc(O)cc4)CC3)C2=O)cc1Cl` (stereo not given), the midpoint of inhibition, the IC50, lay at 0.56 µM. The same measure for `O=C1CC(N2CCN(c3cccc(C(F)(F)F)c3)CC2)C(=O)N1c1ccccc1` (stereo not given): 3.15 µM; for `O=C1CC(N2CCN(c3ccccc3O)CC2)C(=O)N1Cc1ccccc1` (stereo not given): above 20 µM; for `O=C1CC(N2CCN(c3ccc(F)cc3)CC2)C(=O)N1c1ccccc1` (stereo not given): 10 µM. In turn, `COc1ccc(N2CCN(C3CC(=O)N(c4cccc(Cl)c4Cl)C3=O)CC2)cc1` (stereo not given) came in with a 50% inhibitory concentration (IC50) above 20 µM.

`O=C1CC(N2CCN(c3ccc(O)cc3)CC2)C(=O)N1c1ccccc1` (stereo not given) yielded an IC50 of 0.15 µM. That is a sub-micromolar value.
